Data on 40 compounds can be found in PubChem BioAssay.

Molecules are shown by their SMILES. A number with no mark means an inactive call.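 The calls were made as follows: active = viability at or below 30% in both replicate assays; inconclusive = viability at or below 30% in just one of the two assays; inactive = the rest.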

This experiment in a line: HUVEC growth inhibition – cell-based, human, primary screen (AID 575).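 Also: 100% = median of untreated cell wells with 0.1% DMSO on each plate.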 The note with it: HUVEC proliferation, CellTiter-Glo luminescence, 72 h; at 10 µM; stronger effect = lower value. The procedure, abridged:
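Test system – primary HUVEC, no more than 12 passages · Dosing – one dose, 10 µM final, 0.1% DMSO · Times – 72 h treatment at 37 °C · Measured by – ATP-based CellTiter-Glo luminescent read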
In general terms: Cellular ATP, detected with luciferase, serves as a proxy for viable cell number.
Take `O=C(CSc1nnc(-c2cccnc2)o1)Nc1ccccn1`: the viability (as a rule, a read-out of living cells in per cent, often relative to untreated cells) was 94%.

In the case of `CCC1Oc2ccccc2N(CC(=O)Nc2ccc(OC)cc2OC)C1=O` (stereo not given), the viability was 106%.

`Cc1cccn2c(=O)c3cc(C(=O)N4CCCc5ccccc54)n(C)c3nc12`: the viability was 97.2%.

As to `CCN(CC)CCCn1c(=S)[nH]c2cc(Cl)ccc2c1=O`, the viability is 106%.

In the case of `CCCCC(=O)NCCNc1nc2c(c(=O)n(C)c(=O)n2C)n1Cc1ccccc1`, the viability is 99.3%.

As to `O=C(C1CCCCC1)N1CCC(c2nc3c(nnn3Cc3c(F)cccc3Cl)c(=O)[nH]2)CC1`, the viability is 85.2%.

As for `CCOc1ccc(OCC)c(NC(=O)CN2CCN(C(=O)c3ccco3)CC2)c1`, the viability was 82.4%.

Take `CN(C)CCCNC(=O)c1ccc(CN(c2ccccc2)S(C)(=O)=O)cc1`: the viability is 86.4%.

For `Cc1oc(-c2ccc(Cl)cc2)nc1CS(=O)CC(=O)NCCCN(C)C1CCCCC1` (stereo not given), the viability is 66.3%.

For the compound `N#CC1=C(N)OC(c2ccccc2)=C(C#N)C1c1ccc2c(c1)OCO2` (stereo not given), the viability is 85.5%.

Regarding `O=C1C(C=NCCCn2ccnc2)=C(O)c2ccccc21`, the viability was 105%.

Turning to `Cc1c(Cl)cccc1N1C(=O)c2ccccc2C1=O`, the viability is 99.5%.

As to `CN1C(=O)NC(NC(=O)C2CCCCC2)(C(F)(F)F)C1=O` (stereo not given), the viability was 98.7%.

For the compound `CCOC(=O)C1=C(C)Nc2ncnn2C1c1ccccc1F` (stereo not given), the viability was 116%.

Take `CCC(Oc1ccc2ccccc2c1)C(=O)O` (stereo not given): the viability was 85.6%.

In the case of `C=Cn1c(C(=O)O)cc(CC)c1-c1ccccc1`, the viability was 100%.

`CC(=O)N1CCc2cc(S(=O)(=O)NC(C(=O)NCc3ccccc3)C(C)C)ccc21` (stereo not given): the viability was 94.6%.

For `COc1ccccc1CN1CCCC(C(=O)N(C)Cc2ccccc2)C1` (stereo not given), the viability was 99.1%.

For the compound `CCOC(=O)c1c(N)sn(-c2ccccc2)c1=S`, the viability is 101%.

In the case of `Cc1cc(C)c2c(n1)nn1c(N3CCOCC3)cc(C)nc21`, the viability is 110%.

On to `CC(C)c1cc(C(=O)NCc2ccco2)no1`, for which the viability was 84.3%.

As for `NC(=O)COC(=O)CNC(=O)c1ccc(Cl)cc1`, the viability was 86.1%.

As to `Cc1cccc(-c2c3c(=O)n(C)c(=O)n(C)c3cn2-c2ccc(O)cc2)c1`, the viability is 108%.

On to `Cn1c(SC/C=C/c2ccccc2)nnc1-c1cnccn1`, for which the viability is 114%.

As to `COc1ccc2nc(N3CCC(C)CC3)c(C#N)cc2c1`, the viability is 86.6%.

`CC1(C)CC(=O)C(C#N)=C(NCCCO)C1`: the viability was 91.5%.

For `CCCc1[nH]nc2c1C(c1cccc(OC(=O)c3ccco3)c1)C(C#N)=C(N)O2` (stereo not given), the viability is 81.6%.

Consider `CC(=O)N(c1ccc(N(C(C)=O)S(=O)(=O)c2cccs2)cc1)S(=O)(=O)c1cccs1`, for which the viability is 85%.

As to `O=C(NCCC1=CCCCC1)N[C@@H](Cc1ccccc1)C(=O)O`, the viability was 100%.

For the compound `COc1ccccc1C(=O)n1nc(-c2ccccc2)nc1N`, the viability is 110%.

As to `O=C(O)COc1ccc2occ(C(=O)c3ccccc3)c2c1`, the viability is 100%.

Consider `O=C(NCC1CCCO1)C1CCCN(S(=O)(=O)c2cccc3nsnc23)C1` (stereo not given), for which the viability is 93.2%.

Regarding `CN1CCN(C(c2cccc(C(F)(F)F)c2)c2nnnn2C(C)(C)C)CC1` (stereo not given), the viability is 102%.

As for `Nc1nnnn1/N=C/c1ccccc1OCc1ccccc1`, the viability was 78.9%.

Consider `Cc1ccc(C(=O)C2COC(=O)C2)cc1` (stereo not given), for which the viability is 95.7%.

For `O=C(CSc1nnc(-c2c[nH]c3ccccc23)o1)N(Cc1ccccc1)c1ccc(F)cc1`, the viability was 65.9%.

`CC(C)OC(=O)CSc1nnc(-c2ccc(C(C)(C)C)cc2)n1N`: the viability was 86.7%.

For `COc1cc(Br)cc(/C=N/c2ncn[nH]2)c1O`, the viability was 35.2%.

Take `CSc1ccccc1N=CC1=C(O)CC(C)(C)CC1=O`: the viability was 67.1%.

Turning to `CC1(C)CC(CCNC(=O)c2ccco2)CC(C)(C)N1`, the viability is 84.2%.
